Screens from PubChem BioAssay.
esBAF inh: Bmi1 luciferase reporter increase in mESCs, primary screen, esBAF inhibitor project, mouse ES cells, Bmi1 luciferase knock-in, single point | 24 h; 100% = twice the neutral-well signal | 2% of 350,000 active | reporter increase, % at 12.5 µM; in the data active means activation above about 40%; inconclusive means no clear call, values can overlap the other calls;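 further: 0% = median of the plate's neutral control wells and 100% = double that signal; a rise in the Bmi1 reporter signal indicates esBAF inhibition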
ERAP1 inh: human ERAP1 aminopeptidase inhibitors, primary screen, biochemical, single point, plate reader. inhibition, % at 10.7 µM. 0.15% of 340,000 active. recombinant ERAP1, Leu-AMC fluorescence, 60 min;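 active means mean replicate inhibition of at least 30%, or all replicates individually reaching that 30% level; inactive means mean below 30% and not every replicate reaching it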;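 further: 0% = neutral control wells and 100% = L-leucinethiol positive control wells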
Target sequence (Q9NZ08 whole entry, looked up): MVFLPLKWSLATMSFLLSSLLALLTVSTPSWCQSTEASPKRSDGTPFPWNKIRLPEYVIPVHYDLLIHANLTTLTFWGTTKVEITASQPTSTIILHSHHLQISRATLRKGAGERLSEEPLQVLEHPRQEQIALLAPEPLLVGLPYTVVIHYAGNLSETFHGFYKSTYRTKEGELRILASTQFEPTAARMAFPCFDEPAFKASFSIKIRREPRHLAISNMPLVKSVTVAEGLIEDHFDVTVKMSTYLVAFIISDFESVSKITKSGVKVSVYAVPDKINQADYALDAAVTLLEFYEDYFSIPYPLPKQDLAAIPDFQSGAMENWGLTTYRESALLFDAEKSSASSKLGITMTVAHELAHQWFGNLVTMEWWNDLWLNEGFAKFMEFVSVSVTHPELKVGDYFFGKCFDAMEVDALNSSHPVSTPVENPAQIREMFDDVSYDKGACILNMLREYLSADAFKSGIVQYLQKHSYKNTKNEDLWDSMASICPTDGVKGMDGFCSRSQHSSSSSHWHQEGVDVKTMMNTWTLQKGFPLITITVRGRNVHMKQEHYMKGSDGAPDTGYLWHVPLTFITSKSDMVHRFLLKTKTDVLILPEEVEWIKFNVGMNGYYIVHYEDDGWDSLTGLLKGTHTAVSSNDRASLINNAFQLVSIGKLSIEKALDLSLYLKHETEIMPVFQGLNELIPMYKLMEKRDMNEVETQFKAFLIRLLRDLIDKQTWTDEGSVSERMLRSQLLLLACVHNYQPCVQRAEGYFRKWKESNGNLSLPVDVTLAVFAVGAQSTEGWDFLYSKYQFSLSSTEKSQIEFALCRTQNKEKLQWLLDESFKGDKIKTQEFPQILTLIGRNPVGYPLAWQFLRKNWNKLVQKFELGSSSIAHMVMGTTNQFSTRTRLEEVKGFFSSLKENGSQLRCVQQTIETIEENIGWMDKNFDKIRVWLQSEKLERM
Wnt act: Wnt/beta-catenin pathway activators, primary screen, cell-based, plate reader, single point; AID 743398, 2014; activation, % at 9.35 µM; Wnt/beta-catenin reporter cell assay, activator; 1.2% of 300,000 active; in the data active means activation above about 30%, passing the limit was not always enough; inconclusive means no clear call, values can overlap the other calls;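 further: 0% = neutral control wells and 100% = positive control wells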
MITF act: activators of MITF-driven TRPM1 promoter reporter, primary screen, cell-based, SK-MEL-5, luciferase, single point | AID 588334, 2011 | activation, % at 12.5 µM | 0.75% of 300,000 active | SK-MEL-5 TRPM1-promoter luciferase, 24 h; % of positive control, neutral wells = 0;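 active means mean activation of at least 80% with every replicate also reaching 80%; inconclusive means mean reaches 80% but some replicate falls short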;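 further: 0% = neutral control wells and 100% = parthenolide positive control wells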
Cneo AK release: Cryptococcus neoformans cell lysis inducers, primary screen, AK release luminescence, single concentration | C. neoformans lysis, adenylate kinase release luminescence, 4 h; normalised: neutral wells 0, clomiphene wells 100 | lysis activity, % at 15 µM | 0.2% of 360,000 active;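 active means mean lysis activity across replicates of at least 80%, whatever share of replicates individually reach that level; inactive means mean lysis activity below 80%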
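Material – log-phase Cryptococcus neoformans yeast cells · Input – 5 × 10^6 yeast cells/mL · Medium – fresh YPD growth medium · Doses – single compound concentration per well · Timing – static 4 h at 37 °C with compound, 1 h detection · Detection – adenylate kinase release luminescence · Read-out – signal increase indicating cell lysis · Control set – Clomiphene as positive lysis control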
Env fusion inh: inhibitors of HIV-1 Env-driven cell-cell fusion, primary screen, HeLa-JRFL effector, CEM21 target cells, luciferase. inhibition, % at 12.3 µM. 1.1% of 360,000 active. AID 651610, 2012;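 active means mean replicate inhibition score of at least 50 and every replicate individually at or above 50; inconclusive means only one of the two criteria met; inactive means mean below 50 and not all replicates reaching 50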;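 further: 0% = plate neutral controls and 100% = maraviroc near 300 nM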
Starred values were filed as active, the others as inactive; i = inactive; ? = inconclusive; . = not tested or not shown; [ ] = another dose, or the depositor's remark. Rows were chosen to be rich in hits. Some 3.5% of all compounds tested hit in one or more screens of this group.

SMILES	esBAF inh	ERAP1 inh	Wnt act	MITF act	Cneo AK release	Env fusion inh
C[C@H]1CN([C@@H](C)CO)C(=O)c2cc(C#CCN(C)C)cnc2O[C@@H]1CN(C)C(=O)Cc1cccnc1	-4	-1	.	.	-4	4[16.7 µM]
Cn1cc(-c2ccc(Cl)cc2)cc(C#N)c1=O	-18	-8	-2	0	.	-28
CCN1[C@@H]2c3ccc(/C=C/c4ccccc4)c(=O)n3C[C@H]1[C@H](CO)[C@H]2C(=O)N1CCOCC1	-3	40*	.	.	2	.
O=C1C(=Cc2ccccc2O)SC(=S)N1CCCN1CCOCC1	0	7	-2	.	-2	85*
COc1ccc2[nH]c(=O)c(CN(Cc3cccs3)S(=O)(=O)c3cccc4nsnc34)cc2c1	-3	.	.	-10	-1	70*
Cc1noc(C)c1S(=O)(=O)Nc1ccc2c(c1)C(=O)N([C@@H](C)CO)C[C@H](C)[C@H](CN(C)S(=O)(=O)c1ccccc1)OCCCC[C@@H](C)O2	-1	1	.	.	0	-34[16.7 µM]
COC(=O)c1ccc(NC(=O)c2cccc(OC)c2)cc1	47*	.	0	60	-6	-157
Fc1ccc(NC(=S)NNc2ncc(C(F)(F)F)cc2Cl)c(F)c1	.	-5	-5	-62	.	70*
CCCCNc1c(-c2ccc(SC(C)CC)cc2)nc2ccccn12 (stereo unspecified)	-19	-8	19	?	-5	-29
Cc1cccc(NC(=S)N/N=C/C(C)c2ccccc2)c1C (stereo unspecified)	.	0	34*	-4	.	6
Cc1ccc(S(=O)(=O)Nc2ccc3c(c2)C(=O)N([C@H](C)CO)C[C@@H](C)[C@@H](CN(C)C(=O)CCCN(C)C)OCCCC[C@@H](C)O3)cc1	-2	-2	.	.	2	17[16.7 µM]
Cc1cccc(NC(=O)c2cnn(-c3ccccc3)c2C)c1C	63*	-1	0	.	-3	-14
C[C@@H]1CN([C@H](C)CO)C(=O)c2ccccc2-c2ccccc2CO[C@H]1CN(C)S(=O)(=O)c1cccc(C#N)c1	3	0	.	.	95*	11[16.7 µM]
CCNc1nc(N)nc(Oc2ccc(C(=O)OC)cc2)n1	?	.	18	87*	-3	.
COc1ccc(NC(=O)Nc2ccc3c(c2)C(=O)N([C@@H](C)CO)C[C@@H](C)[C@H](CN(C)C(=O)c2ccccc2)OCCCC[C@@H](C)O3)cc1	6	0	.	.	43	-8[16.7 µM]
CCc1ccc(NC(=O)c2noc3c2CCC3)cc1	73*	.	3	.	-4	-151
O=C(C[C@H]1C[C@@H]2c3cc(NC(=O)C4CCOCC4)ccc3O[C@@H]2[C@@H](CO)O1)NCC1CC1	6	0	.	.	-6	4[16.7 µM]
CN(C)C(=O)C[C@@H]1CC[C@@H]2[C@H](COC[C@@H](O)CN2CC2CC2)O1	0	-4	.	.	0	.
Cc1ccc(N=C2N=C(N)c3ccccc32)cc1C	55*	.	.	-3	-3	-7
O=C(Nc1ccc(Cl)cc1)Nc1ccccn1	?	2	21	69	-1	-92
COC(=O)Cn1c(=NC(=O)c2ccc(Cl)s2)sc2cc(C)ccc21	27	.	.	85*	-2	-8
Clc1ccc(C#Cc2cccnc2)cc1	67*	-1	24	109*	-3	-68
Cc1noc(C)c1NC(=O)N(C)C[C@H]1Oc2ccc(NS(=O)(=O)c3ccc(Cl)cc3)cc2CC(=O)N([C@H](C)CO)C[C@H]1C	0	-1	.	.	38	6[16.7 µM]
O=C(COC(=O)Cn1cnc2ccccc21)Nc1cc2c(cc1Cl)C(=O)c1ccccc1C2=O	52*	-1	-1	1	-2	-175
O=[N+]([O-])c1ccc(COc2ccc(CN3CCCC3)cc2)cc1	24	.	10	100*	2	-24
SMILES	esBAF inh	ERAP1 inh	Wnt act	MITF act	Cneo AK release	Env fusion inh
CCOc1ccc(NC(=O)c2ccc3snnc3c2)cc1	54*	.	6	.	-3	.
Cc1ccc(N=Cc2sc(O)c3ccccc23)cc1	94*	.	84*	.	0	-305
COC(=O)C[C@@H]1C=C[C@@H](NS(=O)(=O)c2ccc(OC)cc2)[C@H](CO)O1	-3	1	.	.	31	8[16.7 µM]
Cc1ccc2nc(-c3cccc(Br)c3)c(Cc3ccccn3)n2c1	48*	0	24	.	0	-25
C[C@H]1CN([C@@H](C)CO)C(=O)c2cc(NC(=O)Nc3ccc(F)cc3)ccc2O[C@@H]1CN(C)S(C)(=O)=O	0	-4	.	.	100*	14[16.7 µM]
COc1ccc2c3c([nH]c2c1)[C@@H](CO)N(C(=O)C1CCCCC1)CC31CCN(S(C)(=O)=O)CC1	.	-3	.	.	.	.
Cc1cc(C)n(/C(=C/N(C)C)C(=O)c2ccccc2)n1	.	1	0	6	.	-18
COc1ccc(NC(=O)Nc2ccc3c(c2)C(=O)N([C@@H](C)CO)C[C@@H](C)[C@H](CN(C)Cc2ccc(Cl)c(Cl)c2)OCCCC[C@H](C)O3)cc1	3	2	.	.	2	60*[16.7 µM]
C[C@H](O)C#Cc1cnc2c(c1)C(=O)N([C@@H](C)CO)C[C@@H](C)[C@@H](CN(C)Cc1cccc(C(=O)O)c1)O2	-3	-3	.	.	-2	-9[16.7 µM]
O=c1c2cc(F)ccc2sn1-c1ccccc1Cl	-1	61*	2	.	-3	22
S=C(Nc1ccccc1)Nc1ccc(OCc2ccc(Cl)cc2Cl)cc1	-75	.	.	.	5	103*
CC(C)C(=O)Nc1nc(-c2ccccc2)ns1	56*	.	-5	135*	-2	-264
CCCCCCOc1ccc(OCC(O)CN2C(=O)NC(C)(C)C2=O)cc1 (stereo unspecified)	46*	-3	7	51	0	.
C[C@H]1CN([C@@H](C)CO)C(=O)c2cc(NC(=O)Nc3ccc4c(c3)OCO4)ccc2O[C@@H]1CN(C)S(=O)(=O)c1cccs1	-1	0	.	.	1	-24[16.7 µM]
C/C=C/c1ccc(OC(C)=O)c(OC)c1	-2	.	4	-7	2	16
O=C(c1ccco1)N1CCN(c2ccc(N3CCCCC3)nn2)CC1	?	-6	31*	99*	-3	-52
Cc1ccc(C(=O)Nc2cccc(O)c2)cc1S(=O)(=O)N1CCCCCC1	57*	0	20	?	0	-30
Cc1cc(Cl)c2oc(C(=O)N(C)Cc3ccon3)c(C)c2c1	71*	-2	22	46	-4	-88
Cc1ccccc1OCC(=O)Nc1ccc2c(c1)OCO2	21	1	26	74	-8	.
Nc1nnc(CC(=O)N/N=C/c2ccc(-c3ccc(F)cc3)o2)s1	.	.	4	.	-2	-1
C[C@H]1CN([C@@H](C)CO)C(=O)c2cc(NC(=O)Cn3cnnn3)ccc2O[C@@H]1CN(C)S(=O)(=O)c1ccc(Cl)cc1	-1	-7	.	.	.	-2[16.7 µM]
CN(C)c1cccc(NC(=O)c2cccc3c(-c4ccc(F)c(F)c4)coc23)c1	41*	-6	2	.	4	28
CCOC(=O)c1ccc(NC(=O)CCc2nc(-c3ccc(C)cc3)no2)cc1	18	.	-2	.	-2	-20
Cc1cccc2sc(NNC(=O)c3cc(-c4cccs4)nc4ccccc34)nc12	2	4	3	-35	1	85*
COCCNC(=O)CSc1nc2ccc(N3CCOCC3)cc2c(=O)n1Cc1ccc(OC)cc1	78*	.	.	.	0	-39
